Source: article PMC3390648 (The Journal of Biological Chemistry, 2012)
Each block holds one molecule with its values, some of them ahead of it. Ends that are not written are not given here.

Columns and labels:
human primase = target: T1, human primase (Homo sapiens, UniProt P49642+P49643); experiment: Fluorescence polarization; format: binding; conditions: 25 °C, 25 mM HEPES, pH 7.2, 250 mM KCl, 1 mM TCEP, 30 nM fluorescein-labeled peptide, mean of three independent experiments
T1 sequence (P49643 1-462): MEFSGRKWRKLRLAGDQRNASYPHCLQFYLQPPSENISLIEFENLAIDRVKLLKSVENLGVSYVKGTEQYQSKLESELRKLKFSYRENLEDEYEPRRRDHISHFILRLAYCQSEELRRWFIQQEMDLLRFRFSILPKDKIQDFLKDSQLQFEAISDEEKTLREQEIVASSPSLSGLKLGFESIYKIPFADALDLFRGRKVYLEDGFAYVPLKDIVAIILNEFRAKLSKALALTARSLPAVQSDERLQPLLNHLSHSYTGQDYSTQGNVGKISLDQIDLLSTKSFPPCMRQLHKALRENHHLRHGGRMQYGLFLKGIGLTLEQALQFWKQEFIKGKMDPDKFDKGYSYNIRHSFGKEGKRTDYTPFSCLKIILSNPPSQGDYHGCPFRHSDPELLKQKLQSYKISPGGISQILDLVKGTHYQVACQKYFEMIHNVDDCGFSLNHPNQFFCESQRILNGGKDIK
T1 sequence (P49642 1-420 K72A/M73A partner): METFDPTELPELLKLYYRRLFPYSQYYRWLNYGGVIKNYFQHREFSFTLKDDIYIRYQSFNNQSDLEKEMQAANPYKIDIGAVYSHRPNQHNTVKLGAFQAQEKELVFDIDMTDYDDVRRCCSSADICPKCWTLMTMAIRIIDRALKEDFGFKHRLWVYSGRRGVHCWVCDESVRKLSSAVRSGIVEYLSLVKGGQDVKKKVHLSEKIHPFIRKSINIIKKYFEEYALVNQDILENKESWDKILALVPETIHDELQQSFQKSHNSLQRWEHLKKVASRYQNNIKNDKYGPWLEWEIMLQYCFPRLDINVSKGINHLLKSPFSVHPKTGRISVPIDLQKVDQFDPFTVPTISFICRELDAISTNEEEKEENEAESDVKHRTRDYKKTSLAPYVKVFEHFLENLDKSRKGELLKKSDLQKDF
Procedure, shortened: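 Peptide was human pol α 1445–1462 (wild type or point mutant), synthesized with an N-terminal fluorescein. Human primase was His-Prim1(1–420; K72A/M73A) with Prim2(1–462), made in E. coli and purified by Co-NTA, heparin, TEV cleavage and gel filtration. Serial protein dilutions were read at λex 485/λem 520 nm, 200 flashes per well. Gain was set against fluorescein (35 mP). Curves were fitted by Monte Carlo fitting.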

yeast primase [1] = experiment: Binding of pol1 C-terminal peptide to yeast primase; conditions: qualitative statement of abstract; method not given
yeast primase [2] = experiment: GST pulldown with yeast primase; format: binding; conditions: mutation to alanine of Phe1463
Procedure, shortened: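 GST-Pol1 1453–1468, wild type or single alanine mutants, was expressed in E. coli BL21(DE3). An excess was bound to glutathione-Sepharose and washed in 25 mM HEPES pH 7.0, 250 mM KCl, 1% BSA, 0.1% NP-40, 1 mM TCEP. Beads were incubated with 20 μM yeast primase (Pri1(1–409)/Pri2(49–513)) for 2 h at 4 °C, then washed, ending with a BSA-free wash. Bound protein was read by SDS-PAGE with Coomassie staining.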

Pol12 = experiment: Immunoprecipitation and immunoblotting, Pol12; format: cell-based, Saccharomyces cerevisiae; conditions: diploid yeast, anti-HA beads, native cell extracts, immunoblotting
Pri1-Pri2 primase = experiment: Analytical gel filtration, assembly with primase; format: binding, yeast; conditions: Superdex 200 10/300 GL, 14 μM complex, 25 mM HEPES, pH 7.2, 250 mM KCl, 5% glycerol, 0.5 mM TCEP; equimolar, 4 °C, 30 min
Procedure, shortened: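 Yeast primase Pri1(1–409)/His-Pri2(49–513) or the ΔCTD form Pri2(49–335), and Pol1 CTD(1263–1468)/His-Pol12(246–705), were expressed in E. coli Rosetta2(DE3). They were purified by Co-NTA, heparin, TEV tag cleavage and gel filtration. Equimolar partners were mixed for 30 min at 4 °C, and 100 μl was injected at 0.5 ml/min. Fractions were read by SDS-PAGE with Coomassie staining.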

Molecule: F1455A (GYSEVNLSKLAAGCAVKS; also: fluorescein label, position not given here)
- level of binding (human primase): did not display a measurable level of binding

- binding to primase (yeast primase [1]): binds primase with high affinity
Molecule: GRRYVDMTSIFDFMLN [pol1 peptide]

Molecule: F1463A (GRRYVDMTSIADFMLN; also: GST fusion, N-terminal)
- interaction with primase (abstract summary, in vitro) (yeast primase [2]): abrogates the interaction with the primase

B1: Pol1: wild-type catalytic subunit of yeast pol α (protein)
chain: MSSKSEKLEKLRKLQAARNGTSIDDYEGDESDGDRIYDEIDEKEYRARKRQELLHDDFVVDDDGVGYVDRGVEEDWREVDNSSSDEDTGNLASKDSKRKKNIKREKDHQITDMLRTQHSKSTLLAHAKKSQKKSIPIDNFDDILGEFESGEVEKPNILLPSKLRENLNSSPTSEFKSSIKRVNGNDESSHDAGISKKVKIDPDSSTDKYLEIESSPLKLQSRKLRYANDVQDLLDDVENSPVVATKRQNVLQDTLLANPPSAQSLADEEDDEDSDEDIILKRRTMRSVTTTRRVNIDSRSNPSTSPFVTAPGTPIGIKGLTPSKSLQSNTDVATLAVNVKKEDVVDPETDTFQMFWLDYCEVNNTLILFGKVKLKDDNCVSAMVQINGLCRELFFLPREGKTPTDIHEEIIPLLMDKYGLDNIRAKPQKMKYSFELPDIPSESDYLKVLLPYQTPKSSRDTIPSDLSSDTFYHVFGGNSNIFESFVIQNRIMGPCWLDIKGADFNSIRNASHCAVEVSVDKPQNITPTTTKTMPNLRCLSLSIQTLMNPKENKQEIVSITLSAYRNISLDSPIPENIKPDDLCTLVRPPQSTSFPLGLAALAKQKLPGRVRLFNNEKAMLSCFCAMLKVEDPDVIIGHRLQNVYLDVLAHRMHDLNIPTFSSIGRRLRRTWPEKFGRGNSNMNHFFISDICSGRLICDIANEMGQSLTPKCQSWDLSEMYQVTCEKEHKPLDIDYQNPQYQNDVNSMTMALQENITNCMISAEVSYRIQLLTLTKQLTNLAGNAWAQTLGGTRAGRNEYILLHEFSRNGFIVPDKEGNRSRAQKQRQNEENADAPVNSKKAKYQGGLVFEPEKGLHKNYVLVMDFNSLYPSIIQEFNICFTTVDRNKEDIDELPSVPPSEVDQGVLPRLLANLVDRRREVKKVMKTETDPHKRVQCDIRQQALKLTANSMYGCLGYVNSRFYAKPLAMLVTNKGREILMNTRQLAESMNLLVVYGDTDSVMIDTGCDNYADAIKIGLGFKRLVNERYRLLEIDIDNVFKKLLLHAKKKYAALTVNLDKNGNGTTVLEVKGLDMKRREFCPLSRDVSIHVLNTILSDKDPEEALQEVYDYLEDIRIKVETNNIRIDKYKINMKLSKDPKAYPGGKNMPAVQVALRMRKAGRVVKAGSVITFVITKQDEIDNAADTPALSVAERAHALNEVMIKSNNLIPDPQYYLEKQIFAPVERLLERIDSFNVVRLSEALGLDSKKYFRREGGNNNGEDINNLQPLETTITDVERFKDTVTLELSCPSCDKRFPFGGIVSSNYYRVSYNGLQCKHCEQLFTPLQLTSQIEHSIRAHISLYYAGWLQCDDSTCGIVTRQVSVFGKRCLNDGCTGVMRYKYSDKQLYNQLLYFDSLFDCEKNKKQELKPIYLPDDLDYPKEQLTESSIKALTEQNRELMETGRSVVQKYLNDCGRRYVDMTSIFDFMLN
modifications: left off: 6HA, end not stated, kept
- association with Pol12 (Pol12): all associated equally well with Pol12

- complex formation with primase (Pri1-Pri2 primase): eluted as a single peak
B2: CTD-Pol12: yeast Pol1 (1263–1468) with His-tagged Pol12 (246–705) (protein)
chain 1: NLQPLETTITDVERFKDTVTLELSCPSCDKRFPFGGIVSSNYYRVSYNGLQCKHCEQLFTPLQLTSQIEHSIRAHISLYYAGWLQCDDSTCGIVTRQVSVFGKRCLNDGCTGVMRYKYSDKQLYNQLLYFDSLFDCEKNKKQELKPIYLPDDLDYPKEQLTESSIKALTEQNRELMETGRSVVQKYLNDCGRRYVDMTSIFDFMLN
chain 2: KFRTMRQNLQEASDVLDDQIESFTKIIQNHYKLSPNDFADPTIQSQSEIYAVGRIVPDSPTYDKFLNPESLSLETSRMGGVGRRVRLDLSQVNELSFFLGQIVAFKGKNANGDYFTVNSILPLPYPNSPVSTSQELQEFQANLEGSSLKVIVTCGPYFANDNFSLELLQEFIDSINNEVKPHVLIMFGPFIDITHPLIASGKLPNFPQFKTQPKTLDELFLKLFTPILKTISPHIQTVLIPSTKDAISNHAAYPQASLIRKALQLPKRNFKCMANPSSFQINEIYFGCSNVDTFKDLKEVIKGGTTSSRYRLDRVSEHILQQRRYYPIFPGSIRTRIKPKDVSTKKETNDMESKEEKVYEHISGADLDVSYLGLTEFVGGFSPDIMIIPSELQHFARVVQNVVVINPGRFIRATGNRGSYAQITVQCPDLEDGKLTLVEGEEPVYLHNVWKRARVDLIAS
modifications: left off: His tag, end not stated, cleaved
